According to ChEMBL document CHEMBL4251576, “Synthesis and biological evaluation of curcumin inspired imidazo[1,2-a]pyridine analogues as tubulin polymerization inhibitors” (Eur J Med Chem, 2018):
pIC50: −log10 of the molar value. Calls of active or inactive are those of the source. No cut-off for these calls is given here.

Key:
NCI-H460 = experiment: Cytotoxicity against human NCI-H460 cells assessed as inhibition of cell viability after 48 hrs by MTT assay; format: functional, cell-based; settings: NCI-H460, 48 h
In short: (§1)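 Cells were seeded at 2.5‒5 x 10^3 per well in DMEM or RPMI with 10% FBS and grown 24 h at 37 °C under CO2. Compounds diluted in medium were added alongside vehicle control for 48 h. MTT (0.5 mg/mL) was added for 4 h, formazan dissolved in DMSO and absorbance read at 570 nm. IC50 is the concentration giving 50% loss of viability; mean ± SD of three experiments, each in triplicate.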

PC-3 [1] = experiment: Cytotoxicity against human PC3 cells assessed as inhibition of cell viability after 48 hrs by MTT assay; format: functional, cell-based; settings: PC-3, 48 h; in short: as §1
PC-3 [2] = experiment: Cell cycle arrest in human PC3 cells assessed as accumulation at subG1 phase at 2 uM after 24 hrs by propidium iodide staining-based flow cytometric method (reference value: 0.38%); format: functional
PC-3 [3] = experiment: Cell cycle arrest in human PC3 cells assessed as accumulation at G0/G1 phase after 24 hrs by propidium iodide staining-based flow cytometric method; format: functional
PC-3 [4] = experiment: Induction of apoptosis in human PC3 cells assessed as destructive fragmentation of nuclei at 2 uM after 48 hrs by acridine orange/ethidium bromide staining-based fluorescence inverted microscopic method; format: functional, cell-based
In short: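 PC-3 cells (25000/well) grown 24 h, then exposed 48 h to 0.5, 1 or 2 µM with DMSO control. After PBS wash, stained with acridine orange and ethidium bromide (10 µg/mL each) and imaged at once by fluorescence inverted microscopy (ex 488 nm, em 530 nm, 200x).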

PC-3 [5] = experiment: Induction of apoptosis in human PC3 cells assessed as late apoptotic cells at 4 uM after 24 hrs by FITC-annexin V/propidium iodide staining-based flow cytometric method (reference value: 5.75%); format: functional
PC-3 [6] = experiment: Induction of apoptosis in human PC3 cells after 24 hrs by FITC-annexin V/propidium iodide staining-based flow cytometric method; format: functional, cell-based
PC-3 [7] = experiment: Induction of apoptosis in human PC3 cells assessed as nuclei condensation at 1 to 2 uM after 48 hrs by DAPI staining-based fluorescence microscopic method; format: functional, cell-based
In short: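 PC-3 cells (25000/well) adhered overnight, then treated 48 h at 1 or 2 µM. After PBS wash, fixed 20 min in 4% neutral buffered formalin, permeabilized 5 min with 0.2% Triton X, and stained 10 min at room temperature with DAPI (1 µg/mL). Nuclei viewed by fluorescence microscopy (ex 350 nm, em 460 nm, 200x).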

PC-3 [8] = experiment: Induction of reactive oxygen species formation in human PC3 cells at 1 to 2 uM after 6 hrs by DCFDA staining-based flow cytometric method; format: functional, cell-based
In short: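 PC-3 cells at 1 x 10^5 cells/mL adhered overnight, then exposed to 1 or 2 µM. Medium replaced with DCFDA (10 µM) for 0.5 h at room temperature in the dark; fluorescence read by flow cytometry (ex 488 nm, em 530 nm). Mean ± SEM of three experiments, one-way ANOVA with Dunnett's test.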

`COc1cc(OC)c(/C=C/C(=O)/C=C/c2nc3ccccn3c2-c2ccc(F)c(F)c2)c(OC)c1` gave a pIC50 (NCI-H460) of 5.58, a pIC50 (PC-3 [1]) of 5.68 and an Activity (PC-3 [2]) of 0.74%. The Activity (PC-3 [3]) was “Dose-dependent effect”, the Activity (PC-3 [4]) was “Active” and the Activity (PC-3 [5]) was 48.34%. The Activity (PC-3 [6]) was “Dose-dependent effect”, the Activity (PC-3 [7]) was “Active” and the Activity (PC-3 [8]) was “Active”.
